The test system of data set [1] is Gαq/11. Put plainly: IP1 accumulation assay. The data set is classed as cell-based. The settings on record: CHO-M1 cells, mean ± SEM (n = 3).
Data set [2] concerns MP41 cells (GNA11 Q209L mutation). Put plainly: Cell proliferation inhibition assay. Particulars: MP41, 72 h, read-out: Antiproliferation (IC50, μmol/L) MP41. The data set is classed as cell-based. An outline of the steps:
(§1)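 Uveal melanoma cells were grown in RPMI-1640 with 10% FBS at 37 °C, 5% CO2. They were resuspended at 3 × 10^3 cells/mL, seeded and left overnight. Cells were exposed to a concentration series of test compound for 72 h. CCK-8 was added for 2–4 h and absorbance read at 450 nm. IC50 values were fitted from the curves and reported as mean ± SEM, n = 3.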

Data set [3] deals with 92.1 cells (GNAQ Q209L mutation). The data set is described as follows: Cell proliferation inhibition assay. The data set is classed as cell-based. Particulars: 72 h, read-out: Antiproliferation (IC50, μmol/L) 92.1. An outline of the steps: as §1
Data set [4] concerns 92.1 cells. Put plainly: Rescue assay, siRNA GNAQ knockdown in 92.1 cells. The data set is classed as cell-based. The settings on record: 10 and 20 μmol/L; 72 h. An outline of the steps: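 Cells were transfected with siRNA against GNA11 (MP41) or GNAQ (92.1), or with a matching control siRNA. After 48 h, cells were reseeded at 3000 cells/well and cultured 18–24 h. They were then exposed to test compound for 72 h. CCK-8 was added for 2–4 h and absorbance read at 450 nm. Data are mean ± SEM, n = 3.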

Data set [5] deals with 92.1 cells. The data set is described as follows: Cell cycle analysis by flow cytometry, 92.1. Format: cell-based. Background: A flow cytometer gives signals particle by particle.
Data set [6] relates to 92.1 cells. Put plainly: Apoptosis assay by flow cytometry, 92.1. The data set is classed as cell-based.
The subject of data set [7] is cleaved caspase-7, Bcl-2, and Mcl-1. The data set is described as follows: Western blot of apoptosis related proteins in UM cells. The data set is classed as cell-based. An outline of the steps:
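Cells or xenograft tumour tissue were lysed in RIPA buffer with protease and phosphatase inhibitors. Lysates were cleared at 15,000 rpm, 4 °C for 15 min, and protein was quantified by BCA. Proteins were separated on 8%–12% SDS-PAGE, transferred to PVDF and blocked with 5% BSA. After primary and secondary antibodies, bands were detected by enhanced chemiluminescence.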
(In western blotting, separated proteins are transferred to a membrane and probed.)

Data set [8] deals with MP41 cells. Put plainly: Transwell invasion assay, MP41. The data set is classed as cell-based. The settings on record: 3, 10, and 20 μmol/L. An outline of the steps:
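MP41 cells (1 × 10^4/well) were placed in Transwell upper chambers, with RPMI-1640 plus 20% FBS in the lower chamber, and left overnight. Cells were then exposed to test compound for 48 h. Non-migrated cells in the upper chamber were removed. Cells in the lower chamber were stained with crystal violet for 0.5 h and counted by microscope at ×100. Data are mean ± SEM, n = 3.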

Data set [9] in a line: Human liver microsome stability assay. The data set is classed as in vitro ADME. The settings on record: liver microsomes, pH 7.4. A digest of the protocol: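 Test compound (1 μmol/L) was preincubated for 5 min at 37 °C with human liver microsomes (0.5 mg/mL) in 100 mmol/L potassium phosphate, pH 7.4, with 5 mmol/L MgCl2. Reactions were started with 1 mmol/L NADPH. Aliquots were quenched with acetonitrile containing internal standard at 0, 5, 15, 30 and 45 min, centrifuged and analysed by LC–MS/MS for half-life and intrinsic clearance.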
In general terms: Liver microsomes are vesicles of endoplasmic reticulum, rich in cytochrome P450 enzymes.

We go through 1 molecule from paper PMC9366314 (Acta Pharmaceutica Sinica. B, 2022).

Regarding `CN1CCC[C@H]1CN1CCn2cc(-c3ccccc3)nc2[C@@H]1CC1CCCCC1` [GQ262], the “IP1 inhibition at 10 μmol/L” value in data set [1] came out at 57.2 ± 1.9%. Moreover, the IC50 in [2] came to 5.1 ± 0.6 µmol/L; in data set [3] it was 10.4 ± 0.1 µmol/L. Moreover, the “Antiproliferative activity on GNAQ knockdown 92.1 cells” value in [4] is “no inhibitory effect on proliferation”. The “Cellular proportion in G0/G1 phase” value in data set [5] (10 μmol/L) worked out at 77.1%; in [5] (20 μmol/L), 83.5%. Further, the Apoptotic rate is on record as 9.34% in data set [6] (10 μmol/L) and 17.5% in data set [6] (20 μmol/L). Also, the “Bcl-2 and Mcl-1 levels” value in data set [7] was “down-regulation”. Besides, in [7], the “Cleaved caspase-7 level” value is listed as “up-regulation”. For the same molecule, the MP41 cell invasion result in data set [8] is “poor invasion”. In data set [9], the CLint scaled – broadly, a measure of how fast metabolising enzymes remove a compound, apart from limits set by blood flow – at 1 μmol/L came to 30.2 mL/min/kg. Moreover, the half-life – broadly, the time needed for the level to fall by half in the phase considered – at 1 μmol/L in data set [9] stood at 57.5 min.
